By pIC50 is commonly meant the IC50 on a negative log10 scale, so that one unit is a factor of ten.

pIC50: −log10 of the molar value.

Common to all, as to format: functional, cell-based
For one assay, the system named is LOX IMVI. Kind of assay: Cytotoxicity against human LOXIMVI cells after 72 hrs by alamar blue assay. The method, boiled down: (§1)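 Cells seeded at 800–1000 per well (20–25 cells/µL) and left overnight to attach. Compounds were diluted serially from 10 mM DMSO stocks and tested at 8 final concentrations, 50 to 0.39 µM, in triplicate for 72 h. Vehicle control was 0.5% DMSO. Alamar blue was added to 10% final and fluorescence read after 4 h (ex 530, em 560 nm). Viability was expressed as percent of vehicle, and IC50 taken as 50% kill versus control.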

A further assay concerns Calu-1. Nature of the assay: Cytotoxicity against human Calu1 cells after 72 hrs by alamar blue assay. As to conditions: Calu-1, 72 h. The method, boiled down: as §1
For a further assay, the system named is M14. Nature of the assay: Cytotoxicity against human M14 cells after 72 hrs by alamar blue assay. Particulars: M14, 72 h. The gist of the method: as §1
The subject of the next assay is NCI-H1299. Nature of the assay: Cytotoxicity against human NCI-H1299 cells after 72 hrs by alamar blue assay. As to conditions: NCI-H1299, 72 h. The gist of the method: as §1
For orientation: The colour change of resazurin is a common sign of viable cells or microbes.

The test system of the next assay is NCI-H1792. Nature of the assay: Cytotoxicity against human NCI-H1792 cells after 72 hrs by alamar blue assay. As to conditions: NCI-H1792, 72 h. The gist of the method:
as §1

In another assay the test system is HOP-62. Kind of assay: Cytotoxicity against human HOP62 cells after 72 hrs by alamar blue assay. As to conditions: HOP-62, 72 h. The method, boiled down: as §1
The next assay concerns NCI-H460. Nature of the assay: Cytotoxicity against human H460 cells after 72 hrs by alamar blue assay. Particulars: NCI-H460, 72 h. The gist of the method: as §1
The subject of another assay is HeLa. Kind of assay: Cytotoxicity against human HeLa cells after 72 hrs by alamar blue assay. The method, boiled down:
as §1

A further assay concerns A549. Kind of assay: Cytotoxicity against human A549 cells after 72 hrs by alamar blue assay. As to conditions: A549, 72 h. The gist of the method: as §1
A short description of assay [1]: Cytotoxicity against human SKBR cells after 72 hrs by alamar blue assay. The method, boiled down:
as §1

Assay [2] can be described thus: Cytotoxicity against human M4E cells after 72 hrs by alamar blue assay. The gist of the method:
as §1

Assay [3] in a line: Cytotoxicity against human 292G cells after 72 hrs by alamar blue assay. The gist of the method:
as §1

The next assay has as its system NCI-H157. Kind of assay: Cytotoxicity against human NCI-H157 cells after 72 hrs by alamar blue assay. Particulars: NCI-H157, 72 h. The gist of the method: as §1
Assay [4] is described as follows: Cytotoxicity against human H266 cells after 72 hrs by alamar blue assay. As to conditions: H266, 72 h. The gist of the method:
as §1

Regarding `COc1cc(/C=C/C(=O)Oc2cccc(OCc3c(-c4ccccc4)no[n+]3[O-])c2)ccc1O`, the pIC50 was 4.31 in the assay on LOX IMVI; below 4.30 in the assay with Calu-1; below 4.30 with M14; below 4.30 in the assay on NCI-H1299; below 4.30 in the assay with NCI-H1792; below 4.30 in the assay with HOP-62. The pIC50 is 4.94 with NCI-H460; below 4.30 with HeLa; 6.14 in the assay with A549; 4.85 in [1]; 4.35 in assay [2]; below 4.30 in [3]. For the same compound, the pIC50 in the assay on NCI-H157 is 4.61; in assay [4], below 4.30.

Take `COc1cc(/C=C/C(=O)OCCCO[N+](=O)[O-])ccc1OCCCO[N+](=O)[O-]`: the pIC50 was below 4.30 in the assay with LOX IMVI; 5.85 with Calu-1; below 4.30 with M14; below 4.30 in the assay on NCI-H1299; below 4.30 in the assay with NCI-H1792; below 4.30 with HOP-62. For the same compound, the pIC50 in the assay with NCI-H460 was below 4.30; in the assay on HeLa, 5.44; in the assay with A549 it was 4.80; in assay [1] it was below 4.30; in [2] it was below 4.30; in assay [3], below 4.30. Moreover, the pIC50 (in the assay on NCI-H157; in assay [4]) was below 4.30 throughout.

Regarding `CCCCOC(=O)/C=C/c1ccc(O)c(OC)c1`, the pIC50 in the assay with LOX IMVI was 4.71; in the assay with Calu-1 it was 4.76; in the assay with M14, 4.74; with NCI-H1299 it was 5.08; in the assay on NCI-H1792, 4.82; in the assay with HOP-62, 4.83. The pIC50 in the assay with NCI-H460 was 4.71; with HeLa, 4.99; in the assay on A549 it was 5.08; in assay [1] it was 4.88; in assay [2], 4.82; in assay [3] it was 4.64. Also, the values for the pIC50 (in the assay with NCI-H157; in assay [4]) were 5.04 and 4.74, respectively.

For the compound `O=C(/C=C/c1ccc(OCCCCCCO[N+](=O)[O-])c(O)c1)OCCCCCCO[N+](=O)[O-]`, the pIC50 with LOX IMVI, in the assay with Calu-1, in the assay on M14, in the assay with NCI-H1299, in the assay with NCI-H1792 and in the assay with HOP-62 was below 4.30 throughout. Moreover, the pIC50 in the assay with NCI-H460 is below 4.30; in the assay with HeLa, 5.87; in the assay on A549, below 4.30; in assay [1], 4.40; in assay [2], below 4.30; in assay [3], below 4.30. Further, the pIC50 (in the assay with NCI-H157; in assay [4]) was below 4.30 in each case.

`O=C(/C=C/c1ccc(O)c(O)c1)OC/C=C/CO[N+](=O)[O-]`: the pIC50 in the assay with LOX IMVI is 6.37; in the assay with Calu-1, 6.38; in the assay with M14, 5.83; in the assay with NCI-H1299, 6.39; in the assay on NCI-H1792 it was 6.39; with HOP-62, 5.33. In addition, the pIC50 with NCI-H460 was 5.54; in the assay with HeLa it was 6.40; in the assay on A549 it was 6.40; in assay [1], 6.39; in assay [2], 5.37; in assay [3] it was 5.10. The pIC50 in the assay with NCI-H157 was 5.87; in assay [4], 4.99.

For the compound `CC(C)OC(=O)/C=C/c1ccc(O)c(O)c1`, the pIC50 in the assay with LOX IMVI was below 4.30; with Calu-1, below 4.30; in the assay with M14, below 4.30; in the assay with NCI-H1299, 4.51; with NCI-H1792, below 4.30; in the assay with HOP-62 it was below 4.30. The pIC50 was 4.98 in the assay on NCI-H460; 5.02 in the assay on HeLa; below 4.30 in the assay on A549; 4.50 in assay [1]; below 4.30 in [2]; below 4.30 in assay [3]. Further, the pIC50 is 4.96 with NCI-H157 and below 4.30 in [4].

Take `COc1cc(/C=C/C(=O)OCc2cccc(OCc3c(-c4ccccc4)no[n+]3[O-])c2)ccc1O`: the pIC50 in the assay on LOX IMVI, in the assay with Calu-1, in the assay on M14, in the assay on NCI-H1299, in the assay on NCI-H1792 and in the assay with HOP-62 was below 4.30 throughout. Moreover, the pIC50 with NCI-H460 was 4.53; in the assay on HeLa, 5.25; with A549, below 4.30; in assay [1], 5.38; in assay [2], below 4.30; in [3], below 4.30. Also, the pIC50 (in the assay on NCI-H157; in assay [4]) was below 4.30 throughout.

As for `O=C(/C=C/c1ccc(OCCCO[N+](=O)[O-])c(O)c1)OCCCO[N+](=O)[O-]`, the pIC50 in the assay on LOX IMVI is 5.16; in the assay on Calu-1, 4.90; with M14, 5.05; in the assay with NCI-H1299, below 4.30; in the assay on NCI-H1792 it was 5.18; in the assay on HOP-62, 5.00. The pIC50 with NCI-H460 was 5.02; in the assay on HeLa, below 4.30; in the assay with A549, 6.16; in assay [1] it was 5.32; in [2], 4.85; in assay [3], 5.30. Moreover, the figures for the pIC50 (in the assay with NCI-H157; in assay [4]) were 5.24 and below 4.30, respectively.

Regarding `CCCCCOC(=O)/C=C/c1ccc(O)c(OC)c1`, the pIC50 in the assay on LOX IMVI, in the assay on Calu-1, in the assay with M14, in the assay on NCI-H1299, in the assay on NCI-H1792 and in the assay on HOP-62 was below 4.30 each time. Moreover, the pIC50 (with NCI-H460; in the assay on HeLa; in the assay with A549; in assay [1]; in assay [2]; in assay [3]) was below 4.30 in each case. Further, the pIC50 (in the assay on NCI-H157; in assay [4]) was below 4.30 in each case.

Regarding `COc1cc(/C=C/C(=O)OCCCCO[N+](=O)[O-])ccc1O`, the pIC50 in the assay on LOX IMVI was 4.69; with Calu-1, 4.52; with M14, 4.49; with NCI-H1299 it was 5.35; in the assay on NCI-H1792, 4.68; in the assay on HOP-62, 4.88. Further, the pIC50 is 4.71 in the assay with NCI-H460; 5.20 in the assay with HeLa; 5.05 in the assay with A549; 5.05 in assay [1]; 4.69 in [2]; 4.55 in assay [3]. Further, the results for the pIC50 (in the assay with NCI-H157; in assay [4]) were 4.89 and 4.61, respectively.

`COc1cc(/C=C/C(=O)OCc2ccc(OCc3c(-c4ccccc4)no[n+]3[O-])cc2)ccc1O`: the pIC50 in the assay on LOX IMVI, in the assay with Calu-1, in the assay on M14, in the assay on NCI-H1299, with NCI-H1792 and in the assay on HOP-62 was below 4.30 in each case. The pIC50 in the assay with NCI-H460 was 4.35; with HeLa, below 4.30; in the assay on A549, 4.76; in [1] it was 4.93; in assay [2] it was below 4.30; in [3], below 4.30. The pIC50 (with NCI-H157; in [4]) was below 4.30 in each case.

For the compound `CC(C)CCOC(=O)/C=C/c1ccc(O)c(O)c1`, the pIC50 is 5.10 in the assay on LOX IMVI; 4.69 in the assay with Calu-1; 4.51 in the assay with M14; 4.75 in the assay with NCI-H1299; 4.50 in the assay with NCI-H1792; 4.80 in the assay on HOP-62. The pIC50 is 4.78 in the assay with NCI-H460; 5.03 with HeLa; 5.06 in the assay with A549; 4.88 in assay [1]; 4.54 in assay [2]; 4.56 in [3]. Moreover, the pIC50 with NCI-H157 was 5.08; in [4], 4.47.

Regarding `COc1cc(/C=C/C(=O)OCCC(C)C)ccc1O` [ISOPENTYL FERULATE], the pIC50 was 4.32 in the assay on LOX IMVI; 4.49 with Calu-1; 4.34 in the assay with M14; 4.50 in the assay on NCI-H1299; 4.42 in the assay with NCI-H1792; 4.51 with HOP-62. Also, the pIC50 in the assay with NCI-H460 was 4.35; in the assay with HeLa, below 4.30; in the assay with A549, 4.36; in assay [1] it was 4.38; in assay [2], 4.52; in assay [3], 4.32. The pIC50 with NCI-H157 is 4.40; in [4], 4.32.

Regarding `CCOC(=O)/C=C/c1ccc(O)c(OC)c1` [ETHYL FERULATE], the pIC50 with LOX IMVI was below 4.30; in the assay on Calu-1 it was below 4.30; with M14, below 4.30; in the assay on NCI-H1299, 4.43; in the assay with NCI-H1792, 4.59; with HOP-62, 4.57. Also, the pIC50 was 4.54 in the assay with NCI-H460; 5.67 with HeLa; 4.90 in the assay on A549; 4.60 in [1]; 4.48 in assay [2]; 4.49 in assay [3]. Also, the values for the pIC50 (in the assay with NCI-H157; in assay [4]) were 4.49 and 4.55, respectively.

Take `CCCCOC(=O)/C=C/c1ccc(O)c(O)c1` [BUTYL CAFFEATE]: the pIC50 in the assay on LOX IMVI is 5.02; in the assay on Calu-1, 4.93; with M14, 4.95; in the assay on NCI-H1299, 5.24; in the assay with NCI-H1792, 5.24; with HOP-62, 5.25. Besides, the pIC50 is 5.25 in the assay with NCI-H460; 6.23 with HeLa; 5.45 in the assay with A549; 5.66 in [1]; 5.06 in assay [2]; 5.19 in assay [3]. For the same compound, the pIC50 in the assay on NCI-H157 was 5.58; in assay [4], 4.95.

These data come from ChEMBL document CHEMBL2086326, “Biological activity evaluation and structure-activity relationships analysis of ferulic acid and caffeic acid derivatives for anticancer” (Bioorg Med Chem Lett, 2012).
